Source: ChEMBL document CHEMBL4118054, “Tamarixetin 3-O-β-d-Glucopyranoside from Azadirachta indica Leaves: Gastroprotective Role through Inhibition of Matrix Metalloproteinase-9 Activity in Mice” (J Nat Prod, 2017)
Active and inactive are the calls of the source. No cut-off for these calls is given here.

Legend:
[1] = test system: Mus musculus; assay: Antiulcerogenic activity in indomethacin-induced gastric ulceration Balb/c mouse model assessed as infilteration of inflammatory cells at submucosal layer at 15 to 25 mg/kg, po administered 30 mins prior to indomethacin challenge measured after 4 hrs by H and E staining based microscopic method; format: functional, organism-based
How it was run: (§1)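 Same indomethacin model (80 mg/kg b.w. oral, test agent 15 or 25 mg/kg b.w. oral 30 min prior, sacrifice at 4 h). Stomach pieces fixed in 4% paraformaldehyde, paraffin-embedded, ~5 μm sections H&E stained. Damage index scored blind as percentage of the gastric corpus circumference showing hemorrhage or epithelial disruption; submucosal infiltrating cells and epithelial continuity inspected microscopically.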

[2] = test system: Mus musculus; assay: Antiulcerogenic activity in indomethacin-induced gastric ulceration Balb/c mouse model assessed as gastric damage index at 25 mg/kg, po administered 30 mins prior to indomethacin challenge measured after 4 hrs by H and E staining based microscopic method (reference value: 40 +/- 7); format: functional; how it was run: as §1
[3] = test system: Mus musculus; assay: Toxicity in indomethacin-induced gastric ulceration Balb/c mouse model assessed as alteration in gastric tissue at 15 to 25 mg/kg, po administered 30 mins prior to indomethacin challenge measured after 4 hrs; format: organism-based; conditions: in vivo
[4] = biological target: T1, Matrix metalloproteinase-9 (Homo sapiens, UniProt P14780); assay: Binding affinity to human full length MMP9 by CD spectral analysis
T1 sequence (P14780 whole entry): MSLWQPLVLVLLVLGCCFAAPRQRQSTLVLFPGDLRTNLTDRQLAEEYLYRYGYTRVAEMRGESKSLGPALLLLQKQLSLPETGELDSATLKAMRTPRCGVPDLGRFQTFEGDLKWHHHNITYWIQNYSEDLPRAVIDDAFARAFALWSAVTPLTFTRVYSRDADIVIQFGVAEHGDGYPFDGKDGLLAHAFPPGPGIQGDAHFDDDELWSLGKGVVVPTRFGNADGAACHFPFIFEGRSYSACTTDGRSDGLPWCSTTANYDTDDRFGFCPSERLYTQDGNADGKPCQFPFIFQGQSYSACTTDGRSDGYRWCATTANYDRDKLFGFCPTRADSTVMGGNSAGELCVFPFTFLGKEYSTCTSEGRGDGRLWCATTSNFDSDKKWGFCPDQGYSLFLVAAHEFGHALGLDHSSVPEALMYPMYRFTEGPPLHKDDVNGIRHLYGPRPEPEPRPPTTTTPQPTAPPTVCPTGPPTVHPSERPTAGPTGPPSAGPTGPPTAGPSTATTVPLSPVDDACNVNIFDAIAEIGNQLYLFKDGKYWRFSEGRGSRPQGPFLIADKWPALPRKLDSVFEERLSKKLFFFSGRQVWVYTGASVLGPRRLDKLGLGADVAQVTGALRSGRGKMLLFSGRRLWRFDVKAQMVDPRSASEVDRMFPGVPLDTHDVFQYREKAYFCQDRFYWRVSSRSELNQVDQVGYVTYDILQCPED
How it was run: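 Near-UV/visible CD spectra (240−700 nm), 1.0 mm quartz cell, under nitrogen at room temperature in aqueous buffer. Ligand held at 100 μM (from 10 mM methanol stock) while MMP-9 varied 0−333 nM. Kd at half-saturation derived from a double-reciprocal plot of Δθ against MMP-9 concentration.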

[5] = test system: Mus musculus; assay: (§2) Antiulcerogenic activity in indomethacin-induced gastric ulceration Balb/c mouse model assessed as decrease in visible gastric hemorrhagic lesions in fundic stomach by measuring ulcer index at 15 mg/kg, po administered 30 mins prior to indomethacin challenge measured after 4 hrs (reference value: 35 +/- 7.5); format: functional
[6] = biological target: T1, Matrix metalloproteinase-9; assay: Binding affinity to human full length MMP9 assessed as decrease in cotton effects of compound up to 500 uM by CD spectral analysis
[7] = biological target: T1, Matrix metalloproteinase-9; assay: Residual activity of recombinant human full length MMP9 at 125 uM preincubated for 1 hr followed by gelatin addition measured after 18 hrs by SDS-PAGE analysis relative to control
[8] = biological target: T1, Matrix metalloproteinase-9; assay: Inhibition of recombinant human full length MMP9 preincubated for 1 hr followed by gelatin addition measured after 18 hrs by SDS-PAGE analysis
How it was run: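 Full-length recombinant human MMP-9 (~5 μg) incubated 1 h at room temperature with 0−500 μM test agent, then run on nonreducing 8% SDS-PAGE with 1 mg/mL gelatin. Gels washed in 2.5% Triton X-100, incubated 18 h at 37 °C in 40 mM Tris-HCl pH 7.4, 200 mM NaCl, 10 mM CaCl2, Coomassie stained; lysis bands quantified by densitometry against untreated enzyme. IC50 taken from activity change versus concentration, saturation set as 100%.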

[9] = test system: Mus musculus; assay: In vivo inhibition of MMP9 in indomethacin-induced gastric ulceration Balb/c mouse model assessed as reduction in indomethacin-induced ProMMP9 activity in gastric tissue administered orally 30 mins prior to indomethacin challenge measured after 4 hrs by gelatin zymographic method; format: functional, organism-based
How it was run: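 Gastric tissue from the indomethacin model (test agent orally 15 or 25 mg/kg b.w., 30 min before indomethacin, 4 h) minced at 4 °C in PBS with protease inhibitors, spun 12000g 15 min. PBS extract (70 μg protein/lane, Lowry) run on 8% SDS-PAGE with 1 mg/mL gelatin, nonreducing. Gels washed in 2.5% Triton X-100, incubated 18 h at 37 °C in 40 mM Tris-HCl pH 7.4, 0.2 M NaCl, 10 mM CaCl2, Coomassie stained, densitometry.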

[10] = test system: Mus musculus; assay: Antiulcerogenic activity in indomethacin-induced gastric ulceration Balb/c mouse model assessed as restoration of intact epithelial layer in stomach at 15 to 25 mg/kg, po administered 30 mins prior to indomethacin challenge measured after 4 hrs by H and E staining based microscopic method; format: functional, organism-based; how it was run: as §1
[11] = test system: Mus musculus; assay: as §2, with “25” for “15”; format: functional
[12] = test system: Mus musculus; assay: Antiulcerogenic activity in indomethacin-induced gastric ulceration Balb/c mouse model assessed as decrease in visible gastric hemorrhagic lesions in fundic stomach administered orally 30 mins prior to indomethacin challenge measured after 4 hrs; format: functional, organism-based
[13] = test system: Mus musculus; assay: Antiulcerogenic activity in indomethacin-induced gastric ulceration Balb/c mouse model assessed as gastric damage index at 15 mg/kg, po administered 30 mins prior to indomethacin challenge measured after 4 hrs by H and E staining based microscopic method (reference value: 40 +/- 7); format: functional; how it was run: as §1
[14] = biological target: T1, Matrix metalloproteinase-9; assay: Residual activity of recombinant human full length MMP9 at 250 uM preincubated for 1 hr followed by gelatin addition measured after 18 hrs by SDS-PAGE analysis relative to control
[15] = biological target: T1, Matrix metalloproteinase-9; assay: Residual activity of recombinant human full length MMP9 at 60 uM preincubated for 1 hr followed by gelatin addition measured after 18 hrs by SDS-PAGE analysis relative to control

- Kd [4]: 0.1 µM
- Activity [6]: Active
- residual activity [7]: 45%
- IC50 [8]: 50 µM
- inhibition [8]: Dose-dependent effect
- residual activity [14]: 40%
- residual activity [15]: 60%
Compound: COc1ccc(-c2oc3cc(O)cc(O)c3c(=O)c2O[C@@H]2O[C@H](CO)[C@@H](O)[C@H](O)[C@H]2O)cc1O
- Activity [1]: Active
- Activity_index [2]: 5
- Activity [3]: Non-Toxic
- UI [5]: 8
- inhibition [9]: Dose-dependent effect
- Activity [10]: Active
- UI [11]: 5
- Activity [12]: Dose-dependent effect
- Activity_index [13]: 10
